From PubChem BioAssay
H9c2 TAG inh – inhibitors of triacylglycerol accumulation, primary screen, cell-based, uHTS, fluorescence, H9c2. inhibition, % at 12.5 µM. H9c2 cells, Nile Red lipid (TAG) fluorescence; cells loaded with 200 µM oleic acid. 230,000 tested, 0.66% active;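 active means pattern-corrected inhibition of lipid staining of at least 50% with the nuclear-stain viability signal not falling by more than 50%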;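 further: 0% = DMSO wells and 100% = triacsin C control wells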
Beta2AR agonist – beta2AR agonists driving receptor internalization, primary screen, cell-based, FAP fluorogen, flow cytometry; Am2.2-beta2AR cells; response, % (test concentration not listed); 340,000 tested, 0.43% active; AID 504454, 2011;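 active means response above a set limit, near 3 SD of response in nonfluorescent compounds, cut at about 42% in these data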
Target sequence (P07550 whole entry, looked up): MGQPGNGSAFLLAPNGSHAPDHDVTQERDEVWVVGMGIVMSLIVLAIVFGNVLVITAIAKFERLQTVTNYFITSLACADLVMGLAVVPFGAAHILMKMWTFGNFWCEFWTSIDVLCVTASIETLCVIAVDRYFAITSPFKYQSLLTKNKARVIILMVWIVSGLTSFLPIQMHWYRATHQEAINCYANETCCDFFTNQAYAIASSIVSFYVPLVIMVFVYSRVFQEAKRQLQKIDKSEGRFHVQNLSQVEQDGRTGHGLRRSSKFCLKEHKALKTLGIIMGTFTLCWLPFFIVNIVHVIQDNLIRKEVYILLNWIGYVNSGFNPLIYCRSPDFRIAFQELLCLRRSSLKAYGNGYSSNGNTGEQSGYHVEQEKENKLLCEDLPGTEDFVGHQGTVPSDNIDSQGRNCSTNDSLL
GRK2 aptamer HTS – compounds blocking aptamer binding on GRK2 – biochemical, human GRK2, bead flow cytometry, HTS, primary screen; FAM-aptamer displacement from GRK2; inhibition of aptamer binding, % at 10 µM; 330,000 tested, 0.59% active; AID 488847, 2010;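 active means inhibition of aptamer binding above 40%, roughly 3 SD of noise, on plates passing a quality check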;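 further: median bead fluorescence of bound FAM aptamer so fluorescent compounds give negative values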
NTR1 agonist – agonists of human NTR1, primary screen, imaging, U2OS cells, beta-arrestin-GFP, high content; Neurotensin receptor type 1 (Homo sapiens), P30989; NTR1-U2OS beta-arrestin-GFP spot imaging, agonist mode; activation, % at 20 µM; 330,000 tested, 0.17% active; AID 493036, 2011;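 active means activation at or above 40% of the spot to cytoplasm intensity ratio, with at least 20 cells analyzed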;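 further: 0% = DMSO without peptide and 100% = 100 nM NTR1 peptide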
Arrestin-AP2 inh – inhibitors of beta-arrestin/AP2 binding, primary screen, biochemical, GPCR trafficking, flow cytometry; FITC-arrestin peptide / GST-AP2 beads; AP2 beta2 appendage carries R879A mutation; AID 504490, 2011; 340,000 tested, 0.31% active; beta-arrestin 1 C-terminal peptide binding to AP2 beta2-adaptin appendage (human); inhibition, % at 10 µM;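 active means inhibition above a set limit, near 3 SD of compounds lacking own fluorescence, cut at about 54% in these data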;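 further: plate controls were DMSO wells for no effect and 5 µM unlabelled arrestin peptide for full effect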
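System: GST-AP2 R879A glutathione beads; medium: PBS, Tween 20 0.05%, BSA 0.1%; reagent: fluorescein-tagged arrestin peptide at 50 nM final; schedule: pre-incubation 12 min, peptide binding 1 h, room temperature; detection: flow cytometry, FL1 (488/535 nm); read-out: inhibition as reduced fluorescein signal on beads, percent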
Lipid droplet – inhibitors of hepatocyte lipid droplet formation, primary screen, imaging, high-throughput imaging, BODIPY stain; AID 1656, 2009; AML12 mouse hepatocytes, oleate lipid droplets; 240,000 tested, 0.4% active; inhibition, % at 6.5 µM;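 active means lipid droplet intensity inhibited by at least 50%, with more than 500 cells counted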
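Material: mouse AML12 hepatocyte cell line, fixed after treatment; Timing: compound with oleate, overnight; Technique: high-content imaging of BODIPY-stained droplets and DAPI nuclei; Probe or stimulus: oleate, 100 µM final; Dosing: compound at 6.5 µM only.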
TAG conf – triacylglycerol accumulation inhibitors, retest, confirmation, cell-based, single concentration, Nile Red fluorescence, H9c2; shares compounds with H9c2 TAG inh; AID 651629, 2012; inhibition, % at 12.5 µM; H9c2 lipid accumulation; cells loaded with 200 µM oleic acid; 990 tested, 71% active;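 active means mean inhibition across replicates of 40% or more; inactive means mean inhibition below 40%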;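 further: plate controls were DMSO only wells for no effect and Triacsin C treated wells for full effect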
* hit, by the source's call; nt = no result given. Rows were chosen to be rich in hits. Some 2% of all compounds tested hit in one or more screens of this group.

SMILES | H9c2 TAG inh | Beta2AR agonist | GRK2 aptamer HTS | NTR1 agonist | Arrestin-AP2 inh | Lipid droplet | TAG conf
O=C1CN(C(=O)COC(=O)[C@@H]2CCCN2S(=O)(=O)c2ccc(Cl)cc2)c2ccccc2N1 | -4 | -4 | 1 | 1 | 25 | nt | nt
Cc1ccc(NC(=O)CCC(=O)c2cccs2)cc1 | 6 | -10 | 4 | 0 | 20 | 12 | nt
O=C(/C=C/c1ccccc1)Nc1cccc(C(=O)N2CCCC2)c1 | 1 | -11 | nt | nt | -13 | nt | nt
COc1ccc(CNCCC(c2ccc(F)cc2)c2ccc(OC(C)C)cc2)cc1OC (configuration not stated) | 34 | 32 | 0 | 26 | 1 | 28 | nt
CN1CCN(C(=O)C2=C[C@H](C(C)(C)C)C[C@H](OCCCCO)O2)CC1 | -3 | -8 | 1 | -1 | -4 | -17 | nt
CC(C)C[C@@H](CN1CCCC1CN1C(=S)NC[C@@H]1Cc1ccc(O)cc1)N1C[C@H](Cc2ccccc2)N(CC2CCCCC2)C1=S (some centres not stated) | 53* | 10 | nt | nt | -3 | nt | 73*
CC(C)CCNCC(O)CON=C1c2ccccc2-c2ccccc21 (configuration not stated) | 64* | 12 | 0 | 31 | 12 | 28 | 42*
Clc1ccc2c(N/N=C/c3cccnc3)ccnc2c1 | -14 | -8 | 3 | 7 | 12 | 21 | nt
Cc1cc(C)c2nc(NC(=O)c3ccc([N+](=O)[O-])o3)sc2c1 | 64* | 10 | 2 | 9 | 8 | 10 | 70*
CCC(C)(C)NC(=O)C(c1cccn1C)N(Cc1ccc(OC)cc1)C(=O)Cn1nnc2ccccc21 (configuration not stated) | 67* | -3 | 0 | 4 | 3 | -3 | 50*
O=C(COc1ccc(Br)cc1CNC1CCCCC1)NCCc1ccccc1 | 59* | 0 | 0 | 12 | -4 | -7 | 39
CCOc1ccc(CCNC(=O)CN2CCN(Cc3ccccc3F)C2=O)cc1OCC | 60* | 2 | 0 | 0 | 5 | nt | 42*
CCCCCc1cc(=O)oc2c(C(CCN(CC)CC)c3ccc(OC)cc3)c(OC)cc(OC)c12 (configuration not stated) | 73* | 13 | 0 | 28 | -4 | 3 | 68*
O=C(Cn1cc(C(=O)C2CC2)c2ccccc21)NCc1ccc2c(c1)OCO2 | 51* | -12 | 2 | 1 | 6 | nt | 26
Cc1ccc(-n2ncc(-c3nnc(SCC(=O)NC4CCCC4)o3)c2N)cc1C | 55* | -5 | 1 | -1 | 5 | nt | 37
CNC(=S)NN=C(C)c1ccc(OC)cc1O | 72* | -2 | nt | nt | -8 | nt | 41*
Cc1ccc(SCC(=O)OCC(=O)N(C)CC(=O)Nc2ccccc2Cl)cc1C | -11 | -8 | 0 | 0 | 49 | -7 | nt
COc1ccc(-c2nc(NC(=O)c3c(C)noc3C)sc2C)cc1 | -5 | 2 | nt | 1 | 4 | nt | nt
Cc1ccc(NC(=O)CN(C)C(=O)c2cccc(S(=O)(=O)NCc3cccs3)c2)cc1 | 2 | -4 | 1 | -1 | -14 | nt | nt
Cc1cccc(-c2ccc3[nH]c4c(c3c2)CCN2C[C@@H]([C@H](C)OC(=O)Nc3ccccc3C)[C@@H](N(C)C(=O)Nc3ccccc3C)C[C@@H]42)c1 | 54* | nt | nt | nt | nt | nt | 66*
O=C(Nc1sc2c(c1-c1nc3ccccc3[nH]1)CCCC2)C1CCCC1 | 58* | 5 | 0 | 11 | 5 | nt | 60*
CCOc1ccccc1-c1nc(-c2ccc(NC(=O)Cc3ccccc3OC)cc2)no1 | 71* | 6 | 0 | 2 | 24 | 20 | 46*
CCOc1c(C)cnc2c1c(=O)n(CC(=O)NCC1CCCO1)c(=O)n2C (configuration not stated) | -2 | -3 | 0 | -2 | 2 | nt | nt
C=CCC[C@@H](Cc1ccc(F)cc1)C(=O)OC[C@@H](Cc1c[nH]c2ccccc12)NC(=O)[C@H](CC=C)CC(=O)N(CCO)Cc1ccccc1 | 57* | 4 | 3 | 18 | -6 | nt | 71*
CCC(=O)c1ccc(OCC(=O)OCC(=O)NCCCc2ccccc2)cc1 | -6 | -8 | 0 | 0 | 2 | nt | nt
SMILES | H9c2 TAG inh | Beta2AR agonist | GRK2 aptamer HTS | NTR1 agonist | Arrestin-AP2 inh | Lipid droplet | TAG conf
O=C(Nc1cccnc1)c1cc(-c2ccccc2)on1 | 10 | -2 | 0 | -2 | 1 | -6 | nt
COc1ccc(-n2ccnc2SCC(=O)NC2CCCC2)c(OC)c1 | 71* | -6 | 0 | -1 | 13 | -20 | 17
C[C@H](CO)N1C[C@H](C)[C@@H](CN(C)C)Oc2c(NC(=O)CCC(F)(F)F)cccc2C1=O | 4 | -1 | 0 | 6 | -1 | nt | nt
CC(C)c1ccc(Nc2ncc3c(n2)CCN(C(=O)Nc2ccc(F)c(Cl)c2)C3)cc1 | 87* | nt | nt | nt | nt | nt | 88*
C[C@H](O)[C@@H]1CN2CCc3c([nH]c4ccc(-c5ccc6c(c5)OCO6)cc34)[C@@H]2C[C@@H]1N(C)C(=O)Nc1ccc(F)cc1 | 82* | nt | nt | nt | nt | nt | 69*
CC(C)(C)c1ccc(C(=O)NNC(=O)CCc2ccccc2)cc1 | 6 | -3 | 0 | 0 | 34 | nt | nt
O=C(C[C@@H]1C/C=C\C[C@@H](NC(=O)OCC2c3ccccc3-c3ccccc32)C(=O)OCCNC1=O)N[C@@H](CO)Cc1ccccc1 | -19 | -6 | 0 | 2 | -4 | nt | nt
COc1cc(C(CCN2CCCCC2)c2c(OC)cc(OC)c3c(-c4ccccc4)cc(=O)oc23)cc(OC)c1OC (configuration not stated) | 58* | 7 | nt | 26 | -4 | nt | 52*
Cc1ccc(C)c(NC(=O)CN(C)C(=O)c2cc3c(s2)CCCCC3)c1 | 20 | 8 | 0 | 3 | -1 | nt | nt
Cc1ccc(C(=O)Nc2cccc(-c3ccc(N4CCOCC4)nn3)c2)cc1[N+](=O)[O-] | 21 | 15 | 0 | 4 | -12 | nt | nt
COc1cc2c(C#N)c(N3CCCC3)nc(N)c2c(N)n1 | 11 | -8 | 4 | 6 | 13 | 10 | nt
CCOc1cc(C(=O)Nc2ncn[nH]2)cc(OCC)c1OCC | -3 | 4 | 0 | -1 | -3 | -27 | nt
COc1cc(C2NC(=O)N(C)C(C)=C2C(=O)OCc2ccccc2)cc(Br)c1O (configuration not stated) | nt | 8 | 1 | 2 | -2 | nt | nt
